ChEMBL document CHEMBL5370575, “Probing the Cytotoxic Signaling Induced by Eupenifeldin in Ovarian Cancer Models” (J Nat Prod, 2023)
Calls of active or inactive are those of the source. The calls are words filed in the database; no cut-off is given here.

Key:
[1] = test system: OVCAR-3; test: Induction of ferroptosis in human OVCAR-3 cells at 0.001 to 10 uM in presence of ferrostatin-1 by CellTiterGlo assay; assay type: functional, cell-based; settings: dose 0.001-10 µM
[2] = test system: OVCAR-8; test: Cytotoxicity against human OVCAR-8 cells assessed as inhibition of cell growth for 72 hrs by CellTiter-Blue cell viability assay; assay type: functional, cell-based
Procedure, shortened: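 5000 cells seeded in triplicate, attached overnight, then exposed for 72 h to serial concentrations in DMSO vehicle (0.05%). Viability was read by fluorometric CellTiter-Blue. IC50 in nM comes from dose–response curves relative to DMSO control. Media: OVCAR3 in RPMI1640, OVCAR5/OVCAR8 in DMEM, hFT33 in DMEM-Ham's F12 50/50, all with 10% FBS. Data are mean ± SEM, three biological replicates.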

SMILES: COC(=O)c1ccc([C@H]2c3[nH]c4ccccc4c3C[C@H](C(=O)OC)N2C(=O)CCl)cc1
- Activity [1]: inactive

SMILES: CO/C1=C\C(C)=C\[C@@H](C)[C@@H](O)[C@@H](C)C/C(C)=C/C=C/[C@H](OC)[C@@H]([C@@H](C)[C@@H](O)[C@H](C)[C@@]2(O)C[C@@H](O)[C@H](C)[C@@H](C(C)C)O2)OC1=O
- Activity [2]: Active

SMILES: CC(C)Oc1ccc(C(=O)Cn2ccnc2)cc1-n1c(CN2CCN(C(=O)COc3ccc(Cl)cc3)CC2)nc2ccccc2c1=O
- Activity [1]: inactive
